Laboratory results as given in PubChem BioAssay AID463201 (Sanford-Burnham Center for Chemical Genomics, 2010).
The source made the active and inactive calls.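 The calls were made as follows: active = activation above 50% at 10 µM in both replicate datasets; inactive = the rest.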

What follows are molecules tested against Vasopressin V2 receptor (Homo sapiens) (UniProt P30518) (assay: vasopressin V2 receptor agonist activity, SAR follow-up, selectivity assay for GPR35 antagonist project, imaging, beta-arrestin-GFP, U2OS, agonist mode (AID 463201)). Settings: U2OS V2R beta-arrestin-GFP translocation imaging, 40 min; at 10 µM; stronger effect = higher value.
Summary of the method: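 Material: U2OS cells stably expressing human vasopressin receptor and beta-arrestin2-GFP / Medium: serum-free culture medium during compound exposure / Schedule: compound exposure 40 min at 37 °C, then fixation / Signal: imaging of arrestin-GFP aggregates in fixed cells / Control set: arginine vasopressin at 0.01 µIU/mL (low) and 10 mIU/mL (high)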

Vasopressin V2 receptor (Homo sapiens), sequence (P30518 whole entry, looked up): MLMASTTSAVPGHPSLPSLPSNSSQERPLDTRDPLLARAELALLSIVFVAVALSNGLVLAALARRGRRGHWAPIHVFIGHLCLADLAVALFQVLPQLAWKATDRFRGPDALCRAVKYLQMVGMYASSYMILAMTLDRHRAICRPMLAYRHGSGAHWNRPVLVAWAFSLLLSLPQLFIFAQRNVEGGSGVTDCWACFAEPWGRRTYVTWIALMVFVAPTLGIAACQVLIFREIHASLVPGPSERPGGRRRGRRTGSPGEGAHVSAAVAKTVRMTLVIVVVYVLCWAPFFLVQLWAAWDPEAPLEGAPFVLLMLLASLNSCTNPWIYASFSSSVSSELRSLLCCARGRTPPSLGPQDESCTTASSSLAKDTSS

| Compound | activation |
| --- | --- |
| COc1ccc(/C=C2\SC(=S)N(CCCC(=O)Nc3cccc(C(=O)O)c3)C2=O)cc1OC | -0.11% (inactive) |
| COc1ccc(/C=C2\SC(=S)N(CCCC(=O)Nc3ccc(C(=O)O)c(O)c3)C2=O)cc1OC | -0.24% (inactive) |
| O=C(CCCN1C(=O)/C(=C/c2ccc3c(c2)OCO3)SC1=S)Nc1ccc(C(=O)O)c(O)c1 | 0.21% (inactive) |
| Clc1ccc(Cn2ncc3c(N4CCN(c5ccccc5)CC4)ncnc32)cc1 | -0.08% (inactive) |
| Cc1ccccc1N1CCN(c2ncnc3c2cnn3Cc2ccc(Cl)cc2)CC1 | -0.16% (inactive) |
| CC(C)(C)c1ccc(OCCC(=O)NCCc2ccc(S(N)(=O)=O)cc2)cc1 | -0.05% (inactive) |
| CCOc1ccc(NC(=O)CSc2nc3ccsc3c(=O)n2Cc2ccc(C(=O)O)cc2)cc1 | 0.24% (inactive) |
| Cc1c(C(=O)Nc2ccc3c(c2)OCCO3)sc2ncnc(N3CCC(C)CC3)c12 | -0.03% (inactive) |
| O=C(CCCN1C(=O)S/C(=C/C=C/c2ccccc2)C1=O)Nc1ccc(C(=O)O)cc1 | -0.18% (inactive) |
| CC(/C=C1\SC(=S)N(CCCC(=O)Nc2ccc(C(=O)O)c(O)c2)C1=O)=C\c1ccccc1 | 0.21% (inactive) |
| CC(C)c1ccc(NC(=O)CSc2nc3ccsc3c(=O)n2Cc2ccc(C(=O)O)cc2)cc1 | 0.05% (inactive) |
| O=C(Nc1ccc2nc(SCc3ccc(Cl)cc3)sc2c1)c1ccccc1C(=O)N1CCOCC1 | 0.71% (inactive) |
| O=C(CCCN1C(=O)S/C(=C\C=C\c2ccccc2)C1=O)Nc1ccc(C(=O)O)cc1 | 0.11% (inactive) |
| Cc1ccc(Cn2ncc3c(N4CCN(c5ccccc5C)CC4)ncnc32)cc1 | -0.08% (inactive) |
| O=C(Nc1ccc2nc(SCc3ccccc3)sc2c1)c1ccccc1C(=O)N1CCOCC1 | -0.18% (inactive) |
| Cc1nc(N2CCC(C)CC2)c2c(C)c(C(=O)Nc3ccc4c(c3)OCCO4)sc2n1 | -0.13% (inactive) |
| O=C(CCCN1C(=O)/C(=C/c2ccc3c(c2)OCO3)SC1=S)Nc1cccc(C(=O)O)c1 | -0.29% (inactive) |

Continued, values first:

| activation | Compound |
| --- | --- |
| 0.66% (inactive) | O=C(CCCN1C(=O)/C(=C\c2ccccc2)SC1=S)Nc1cccc(C(=O)O)c1 |
| -0.11% (inactive) | CC(/C=C1\SC(=S)N(CCCC(=O)Nc2ccc(C(=O)O)cc2)C1=O)=C\c1ccccc1 |
| -0.34% (inactive) | O=C(CCCN1C(=O)/C(=C/c2ccc3c(c2)OCO3)SC1=S)Nc1ccc(C(=O)O)cc1 |
| 0.05% (inactive) | CCOC(=O)c1ccc(NC(=O)CCCN2C(=O)/C(=C/c3ccc(C)cc3)SC2=S)cc1 |
| -0.32% (inactive) | COc1ccc(/C=C2/SC(=S)N(CCCC(=O)Nc3ccc(O)cc3)C2=O)cc1 |
| 1.45% (inactive) | O=C(CCCN1C(=O)/C(=C/c2ccccc2)SC1=S)Nc1ccc(C(=O)O)c(O)c1 |
| -0.08% (inactive) | Cc1ccc(/C=C2\SC(=S)N(CCCC(=O)Nc3cccc(C(=O)O)c3)C2=O)cc1 |
| -0.18% (inactive) | COc1cccc(/C=C2\SC(=S)N(CCCC(=O)Nc3ccc(C(=O)O)cc3)C2=O)c1 |
| -0.03% (inactive) | COc1ccc(/C=C2\SC(=S)N(CCCC(=O)Nc3ccc(O)cc3)C2=O)cc1 |
| -0.5% (inactive) | CCc1ccc(/C=C2\SC(=S)N(CCCC(=O)Nc3ccc(C(=O)O)cc3)C2=O)cc1 |
| 0.29% (inactive) | O=C(CCCN1C(=O)/C(=C\c2ccccc2)SC1=S)Nc1ccc(C(=O)O)cc1 |
| -0.21% (inactive) | O=C(CCCN1C(=O)S/C(=C/c2ccccc2)C1=S)Nc1ccc(C(=O)O)cc1 |
| -0.18% (inactive) | Cc1ccc(/C=C2\SC(=S)N(CCCC(=O)Nc3ccc(O)cc3)C2=O)cc1 |
